{"source": "PubChem BioAssay AID617", "about": "(SRMLSC, 2007)"}
{"tested_on": "E. coli BW25113 ΔtolC growth inhibition, OD615", "experiment": "growth inhibitors of E. coli tolC mutant, dose response, strain BW25113 ΔtolC::kan (AID 617)", "how_it_was_run": "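System: E. coli BW25113 ΔtolC::kan bacteria. Amount: 1:1000 diluted subculture inoculum. Medium: LB broth supplemented with kanamycin at 50 µg/mL. Compound dosing: serial dilution series of compound. Schedule: 20 h exposure at 37 °C. Detection: OD615. Measure: IC50 of bacterial growth inhibition. Benchmarks: chloramphenicol control, 30 µM final.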", "units": {"IC50": "µM"}}
{"smiles": "CCOC(=O)c1c(CN2CCOCC2)n(-c2ccccc2)c2ccc(O)cc12", "IC50": 18.3}
{"smiles": "CCN(CC)c1ccc(-c2nn3c(-c4n[nH]c5c4CCC5)nnc3s2)cc1", "IC50": 20.8}
{"smiles": "Cc1cc(C)c(C#N)c(SCC(=O)OC2CCCCC2)n1", "IC50": 19.1}
{"smiles": "Cn1c(CSc2nnc(SCc3ccccc3)s2)nc2ccccc21", "IC50": 22.5}
{"smiles": "CC1=CCC(COC(=O)Nc2ccccc2)CC1", "note": "(configuration not stated)", "IC50": 26.8}
{"smiles": "Cc1ccc(Nc2nc(CSc3nnnn3-c3ccccc3)cs2)cc1", "IC50": 11.5}
{"smiles": "Oc1cccc(Nc2nc(NCC3CCCO3)c3ccccc3n2)c1", "note": "(configuration not stated)", "IC50": 4.68}
{"smiles": "O=C(Nc1nnc(-c2ccccc2Cl)o1)c1ccc(S(=O)(=O)N2CCCCCC2)cc1", "IC50": 0.16}
{"smiles": "COc1ccc(NS(=O)(=O)c2ccc3oc(Nc4ccc5c(c4)OCCO5)nc3c2)cc1", "IC50": 7.68}
{"smiles": "CCOC(=O)c1c(C)[nH]c(C)c1C(=O)Cn1nnc(-c2ccccc2C)n1", "IC50": 5.44}
{"smiles": "O=C(CSc1nc(O)c(C2CCCCC2)c(=O)[nH]1)Nc1ccc(Cl)cc1", "IC50": 8.66}
{"smiles": "O=C(c1cc(-c2ccccc2)on1)N1CCN(Cc2ccc3c(c2)OCO3)CC1", "IC50": 20.8}
{"smiles": "Cc1ccc(C(c2nnnn2CCc2ccccc2)N2CCSCC2)cc1", "note": "(configuration not stated)", "IC50": 30.9}
{"smiles": "O=c1c2cc3ccccc3n2cnn1Cc1ccccc1F", "IC50": 17.2}
{"smiles": "CCn1c(=N)n(CC(=O)C23CC4CC(CC(C4)C2)C3)c2ccccc21", "IC50": 13}
{"smiles": "Nc1nc(CN2CCN(c3cccc(Cl)c3)CC2)nc(N2CCCc3ccccc32)n1", "IC50": 4.27}
{"smiles": "Brc1cccc(C2CC(c3ccccc3)n3nnnc3N2)c1", "note": "(configuration not stated)", "IC50": 23.7}
{"smiles": "COc1ccc2c(c1)OC(O)(C(F)(F)C(F)F)CC2=O", "note": "(configuration not stated)", "IC50": 7.68}
{"smiles": "CCc1ccc(S(=O)(=O)NCCc2csc(-c3ccccc3)n2)s1", "IC50": 8.87}
{"smiles": "Cc1noc(C)c1COC(=O)c1cc(C)n(-c2ccccc2)c1C", "IC50": 11.5}
{"smiles": "O=C(c1cc2ccccc2o1)N1CCN(c2ccccc2Cl)CC1", "IC50": 9.9}
{"smiles": "COc1ccccc1-c1noc(CCC(=O)Nc2cccc(C(F)(F)F)c2)n1", "IC50": 15.9}
{"smiles": "C=CCn1c(NC(C)c2cc(Cl)ccc2O)nc2ccccc21", "note": "(configuration not stated)", "IC50": 6.8}
{"smiles": "COc1cccc(N2CCN(CC(=O)Nc3nc4c(s3)CC(C)CC4)CC2)c1", "note": "(configuration not stated)", "IC50": 10.4}
{"smiles": "O=C(Nc1ccc2c(c1)OCO2)c1ccc(COc2ccc3c(c2)CCC3)o1", "IC50": 7.79}
{"smiles": "CCOc1cc(/C=C(/C#N)c2ccc(F)cc2)ccc1OCc1ccc(C(=O)O)o1", "IC50": 4.4}
{"smiles": "CCCn1nnc(NC(=O)COc2ccc(C3CCCCC3)cc2)n1", "IC50": 9.4}
{"smiles": "CCOC(=O)C1CCN(c2nc3cc(OC)ccc3cc2C#N)CC1", "IC50": 14.9}
{"smiles": "O=c1ccsn1Cc1ccccc1", "IC50": 3.15}
{"smiles": "CCOC(=O)c1c(-c2ccccc2)nnn1-c1nc(OCC)nc(N2CCCCC2)n1", "IC50": 20.7}
{"smiles": "COc1cc(Cc2cnc(N)nc2N)cc(OC)c1OC", "IC50": 0.34}
{"smiles": "CN(Cc1ccccc1)c1nc2c(c(=O)n(C)c(=O)n2C)n1CCCc1ccccc1", "IC50": 7.51}
{"smiles": "Cc1cc(C)cc(-n2ccnc2SCC(=O)Nc2ccc3c(c2)OCCO3)c1", "IC50": 28.1}
{"smiles": "Cc1nc(N2CCN(Cc3ccccc3)CC2)nc2c1C(=O)CC(c1ccco1)C2", "note": "(configuration not stated)", "IC50": 10.6}
{"smiles": "N#Cc1ccc(CSc2nnc(-c3cccs3)n2-c2ccccc2)cc1", "IC50": 15.6}
{"smiles": "Nc1c(C(=O)NCCc2ccccc2)c2nc3ccccc3nc2n1CCN1CCOCC1", "IC50": 12.4}
{"smiles": "CS(=O)c1nc(-c2ccc(Br)cc2)cc(-c2ccccc2)c1C#N", "note": "(configuration not stated)", "IC50": 10.4}
{"smiles": "Cc1cc(C(=O)OCc2nnc(-c3ccccc3)o2)c(C)n1-c1ccccc1", "IC50": 9.88}
{"smiles": "O=S(=O)(Nc1nc2ccccc2nc1NCc1ccco1)c1cccs1", "IC50": 8.75}
{"smiles": "CCC(=O)N1CCN(c2cc3c(cc2F)c(=O)c(C(=O)O)cn3CC)CC1", "IC50": "< 0.2"}
{"smiles": "COCc1cc(C)nc2sc3c(=O)oc(C)nc3c12", "IC50": 96.2}
{"smiles": "O=S(=O)(NCCSc1ccc(Cl)cc1)c1ccc2c(c1)OCCO2", "IC50": 8.89}
{"smiles": "COc1ccc(-c2csc(NCc3ccco3)n2)cc1C", "IC50": 23.2}
{"smiles": "Cc1ccc(C2(c3ccc(C)cc3)NC(=O)N(Cc3c(C)noc3C)C2=O)cc1", "IC50": 6.45}
{"smiles": "CN(C)c1nc(SCCOC(=O)Nc2ccccc2)nc(N(C)C)n1", "IC50": 12}
{"smiles": "CSc1nc(-c2ccccc2)nc(N2CCCC2)c1C(C)=O", "IC50": 12.7}
{"smiles": "COc1ccc2[nH]c3c(=O)n(CCCCC(=O)N4CCCC4)c(=S)[nH]c3c2c1", "IC50": 0.75}
{"smiles": "Oc1ccc(-c2[nH]ncc2-c2ccc(Cl)cc2)c(O)c1", "IC50": 11.1}
{"smiles": "O=C(Nc1nc2ccccc2s1)C1CCCN1S(=O)(=O)c1ccc(Cl)cc1", "note": "(configuration not stated)", "IC50": 8.91}
{"smiles": "O=C(Nc1nc(-c2cccs2)cs1)c1ccc(Cl)s1", "IC50": 26.3}
{"smiles": "O=C(CN1CCN(c2nc(-c3ccc(F)cc3)cs2)CC1)NCc1ccc2c(c1)OCO2", "IC50": 11.1}
{"smiles": "CCc1ccccc1N(C)C(=O)CCc1nc(-c2ccc(C)cc2)no1", "IC50": 13.8}
{"smiles": "CCN(C1CCCCC1)S(=O)(=O)c1ccc(OC)c(C)c1", "IC50": 16.9}
{"smiles": "CCC(C)(C)n1nnnc1CN(Cc1ccc(Cl)cc1)Cc1ccco1", "IC50": 12.6}
{"smiles": "c1ccc(-c2cccc(-c3ccccn3)n2)nc1", "IC50": 19.4}
{"smiles": "Cc1ccc2[nH]c(=O)c(CN(Cc3nnnn3Cc3ccccc3)C3CCCC3)cc2c1", "IC50": 53.3}
{"smiles": "N#Cc1nc(COc2ccc(-c3ccccc3)cc2)oc1NCc1cccnc1", "IC50": 8.6}
